Screening data as filed in PubChem.
The entries come from a sample that favours hits as a whole.
IDH1 R132H inh: IDH1 R132H (human) inhibition | O75874 | IDH1 R132H reductase, diaphorase/resazurin fluorescence, 60 min | inhibition, % at 10 µM | 70,000 tested, 0.18% active | AID 624101; in the data active = inhibition above about 34%; inconclusive = no clear call, values can overlap the other calls; inactive = below about 11%
Target sequence (O75874 whole entry R132H): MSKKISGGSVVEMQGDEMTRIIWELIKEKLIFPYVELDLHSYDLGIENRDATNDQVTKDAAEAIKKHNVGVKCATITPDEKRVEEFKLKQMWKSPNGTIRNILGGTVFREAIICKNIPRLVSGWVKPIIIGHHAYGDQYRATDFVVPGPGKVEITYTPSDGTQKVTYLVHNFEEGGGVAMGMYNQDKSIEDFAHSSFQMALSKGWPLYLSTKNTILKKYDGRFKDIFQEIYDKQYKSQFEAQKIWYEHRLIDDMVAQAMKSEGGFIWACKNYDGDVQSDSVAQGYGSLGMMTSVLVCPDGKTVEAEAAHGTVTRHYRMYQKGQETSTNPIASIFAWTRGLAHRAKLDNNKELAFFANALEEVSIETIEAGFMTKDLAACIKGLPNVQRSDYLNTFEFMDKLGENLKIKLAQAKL
KDM4C inh: inhibitors of human demethylase GASC-1 KDM4C; Q9H3R0; GST-KDM4C 2-372, H3K9me3 peptide, LANCE TR-FRET; inhibition, % at 12.5 µM; 96,000 tested, 0.15% active; AID 720574;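 active = mean replicate inhibition above about 25%, with at least 55% of replicates also reaching it, limit read from the data, passing the limit was not always enough; inconclusive = only one of those two conditions met; inactive = neither condition met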
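Material: N-terminal GST-fused human GASC-1 (KDM4C) fragment, residues 2-372. Input: 10 nM enzyme. Incubation: enzyme reaction 30 min, then detection 60 min, both room temperature. Doses: one test concentration per compound. Read-out basis: inhibition from TR-FRET ratio decrease. Detection: LANCE TR-FRET, excitation 340 nm, emissions 618 and 671 nm.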
T cruzi growth: T. cruzi proliferation inhibition; 77,000 tested, 5.9% active; T. cruzi beta-gal in NIH3T3, GalScreen luminescence, 90 h; inhibition, % at 8.34 µM;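 active = mean inhibition above about 93%, with at least 55% of replicates each passing it, limit read from the data, passing the limit was not always enough; inconclusive = only one of those two conditions holds; inactive = neither condition holds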
Each line names hits and unclear results; the compound was inactive in the other large screens.

COc1ccccc1S(=O)(=O)N[C@H]1CC[C@H](CCNC(=O)C2CCCC2)O[C@H]1CO	IDH1 R132H inh inconclusive, KDM4C inh 50 (no result: T cruzi growth)
O=C(NC1CCCC1)N1CCCCN2[C@H](C1)[C@@H](c1ccc(-c3cncnc3)cc1)[C@@H]2CO	none (no result: IDH1 R132H inh)
C[C@H]1CN([C@@H](C)CO)C(=O)c2cc(Br)cnc2O[C@@H]1CN(C)C(=O)NC1CCCCC1	none (no result: IDH1 R132H inh)
CN(C)c1ccc2c(c1)[C@@H]1C[C@H](CC(=O)N3CCc4ccccc4C3)O[C@@H](CO)[C@@H]1O2	T cruzi growth 101
C[C@@H]1CN([C@@H](C)CO)C(=O)c2cc(-c3ccncc3)cnc2O[C@H]1CN(C)C(=O)Cc1cccnc1	T cruzi growth 104 (no result: IDH1 R132H inh)
CC(=O)N(C)C[C@H]1Oc2ncc(-c3ccc(C#N)cc3)cc2C(=O)N([C@H](C)CO)C[C@@H]1C	KDM4C inh 32
COc1ccc(-c2cc(=O)c3c(O)cc(O)c(-c4cc(-c5cc(=O)c6c(O)cc(O)cc6o5)ccc4OC)c3o2)cc1	none (no result: KDM4C inh, T cruzi growth)
C[C@H]1CCCCO[C@H](CN(C)C(=O)Nc2cccc3ccccc23)[C@@H](C)CN([C@@H](C)CO)C(=O)c2cc(NS(=O)(=O)c3ccccc3)ccc2O1	none (no result: IDH1 R132H inh, T cruzi growth)
C[C@@H]1CN([C@H](C)CO)C(=O)c2cc(NC(=O)CCCN(C)C)ccc2O[C@@H](C)CCCCO[C@@H]1CN(C)S(=O)(=O)c1cccs1	none (no result: IDH1 R132H inh)
C[C@H](O)C#Cc1ccc([C@H]2[C@@H](CO)N3CCCCN(C(=O)c4ccncc4)C[C@H]23)cc1	none (no result: IDH1 R132H inh)
C/C=C/c1ccc([C@@H]2[C@H](C#N)N(c3ncc(CC)s3)[C@H]2CO)cc1	none (no result: IDH1 R132H inh)
COc1ccc(S(=O)(=O)N(C)C[C@@H]2Oc3ccc(NS(=O)(=O)c4ccc(Cl)cc4)cc3CC(=O)N([C@H](C)CO)C[C@H]2C)cc1	none
CCCN(C)C[C@@H]1Oc2cc(-c3ccccc3OC)ccc2S(=O)(=O)N([C@H](C)CO)C[C@@H]1C	none
O=C(NC1CCCC1)N1CCCCN2[C@@H](CO)[C@H](c3ccc(-c4cncnc4)cc3)[C@@H]2C1	none (no result: IDH1 R132H inh)
COc1ccc(S(=O)(=O)Nc2ccc3c(c2)CC(=O)N([C@H](C)CO)C[C@@H](C)[C@@H](CN(C)C(=O)Nc2ccc(C(F)(F)F)cc2)O3)cc1	none (no result: IDH1 R132H inh)
C[C@H]1CN([C@@H](C)CO)C(=O)c2cccc(NC(=O)Nc3ccc4c(c3)OCO4)c2O[C@@H]1CN(C)C(=O)Nc1cccc2ccccc12	none (no result: IDH1 R132H inh)
C[C@H](CO)N1C[C@H](C)[C@H](CN(C)C(=O)NC2CCCCC2)Oc2ncc(Br)cc2C1=O	IDH1 R132H inh 35
COc1cccc(C#Cc2cnc3c(c2)C(=O)N([C@H](C)CO)C[C@@H](C)[C@@H](CN(C)C(=O)C2CCCCC2)O3)c1	none
O=S(=O)(CCSc1ccccn1)c1nc2ccccc2s1	none (no result: KDM4C inh, T cruzi growth)
COc1ccc(S(=O)(=O)N(C)C[C@H]2Oc3c(NC(=O)C4CCCCC4)cccc3C(=O)N([C@@H](C)CO)C[C@H]2C)cc1	none (no result: IDH1 R132H inh)
COc1ccc(-c2cnc3c(c2)C(=O)N([C@@H](C)CO)C[C@H](C)[C@@H](CN(C)C(=O)Cc2ccncc2)O3)cc1	IDH1 R132H inh 41
CN(C)c1ccc2c(c1)[C@@H]1C[C@@H](CC(=O)NCc3ccc(Oc4ccccc4)cc3)O[C@@H](CO)[C@@H]1O2	T cruzi growth 127
O=S(=O)(c1cccs1)N1CCCCN2[C@H](C1)[C@H](c1ccc(C3=CCCC3)cc1)[C@@H]2CO	none (no result: IDH1 R132H inh)
Cc1ccccc1S(=O)(=O)NCC[C@H]1CC[C@H](NC(=O)C2CCCCC2)[C@H](CO)O1	IDH1 R132H inh 88, KDM4C inh 82
CC1CCC2C(C)(C)[C@@H](O)CC[C@]2(C)C12Cc1c(O)cc3c(c1O2)CN(C(CCC(=O)O)C(=O)O)C3=O (some centres undefined)	none (no result: KDM4C inh, T cruzi growth)
O=C(CCc1ccc(O)cc1)CC(O)CCc1ccc(O)c(O)c1 (centres undefined)	IDH1 R132H inh 54 (no result: KDM4C inh, T cruzi growth)
COC(CCc1ccc(O)c(O)c1)CC(=O)CCc1ccc(O)c(O)c1 (centres undefined)	IDH1 R132H inh 52 (no result: KDM4C inh, T cruzi growth)
CCC(C)[C@@H](CO[C@@H](Cc1ccccc1)C(=O)N[C@@H](CCS(C)(=O)=O)C(=O)OC(C)C)NC[C@@H](N)CS (some centres undefined)	IDH1 R132H inh 60 (no result: KDM4C inh, T cruzi growth)
C[C@H](CO)N1C[C@H](C)[C@@H](CN(C)C(=O)Cc2cccnc2)Oc2ncc(-c3cccnc3)cc2C1=O	none (no result: IDH1 R132H inh)
CN1C(=O)c2cc(NC(=O)c3cccc(F)c3)ccc2OC[C@@H]2O[C@H](CC(=O)NCc3ccccc3Cl)CC[C@H]21	none (no result: IDH1 R132H inh)
O=S(c1ccccc1)c1ccc2nnnn2n1 (centres undefined)	IDH1 R132H inh 62 (no result: KDM4C inh, T cruzi growth)
CCOC(=O)c1sc(NC(=S)N2CCN(c3ncccn3)CC2)c(C(=O)OCC)c1C	none (no result: KDM4C inh, T cruzi growth)
Cc1ccc(OCC(=O)OC2CCN(C)CC2)cc1	none (no result: KDM4C inh, T cruzi growth)
CNC[C@@H]1OCCCC[C@@H](C)Oc2ccc(NC(=O)NC3CCCCC3)cc2C(=O)N([C@H](C)CO)C[C@H]1C	none
CN(C)CC#Cc1ccc([C@@H]2[C@@H](CO)N3CCCCN(C(=O)Nc4ccccc4F)C[C@@H]23)cc1	none (no result: IDH1 R132H inh)
CN(C)c1ccc2c(c1)[C@H]1C[C@H](CC(=O)NCc3ccccc3)O[C@@H](CO)[C@H]1O2	KDM4C inh 36
Cc1ccc(S(=O)(=O)N(C)C[C@H]2OCCCC[C@H](C)Oc3ccc(NS(=O)(=O)c4ccc(F)cc4)cc3C(=O)N([C@@H](C)CO)C[C@H]2C)cc1	T cruzi growth 115
CS(=O)(=O)N1[C@@H]2c3ccc(-c4ccc(F)cc4)c(=O)n3C[C@H]1[C@H](CO)[C@H]2C(=O)NCC1CC1	none (no result: IDH1 R132H inh)
COC(=O)/C=C/c1cc(O)ccc1O	IDH1 R132H inh 89 (no result: KDM4C inh, T cruzi growth)
Cn1cnc(S(=O)(=O)N2CCCCN3[C@H](CO)[C@@H](c4ccc(-c5ccccc5F)cc4)[C@@H]3C2)c1	none (no result: IDH1 R132H inh)
CN1C(=O)c2cc(NC(=O)C3CC3)ccc2OC[C@H]2O[C@@H](CC(=O)O)CC[C@@H]21	KDM4C inh 44 (no result: IDH1 R132H inh, T cruzi growth)
C[C@@H]1CN([C@H](C)CO)C(=O)c2cc(NC(=O)Nc3ccccc3)ccc2O[C@@H](C)CCCCO[C@H]1CN(C)Cc1ccc(Cl)c(Cl)c1	none (no result: IDH1 R132H inh)
CC(C)NC(=O)Cn1ccc([N+](=O)[O-])n1	none (no result: KDM4C inh, T cruzi growth)
Cc1noc(C)c1S(=O)(=O)Nc1ccc2c(c1)C(=O)N([C@H](C)CO)C[C@H](C)[C@H](CN(C)Cc1ccccc1)O2	none
Cc1ccc(S(=O)(=O)N(C)C[C@@H]2OCCCC[C@H](C)Oc3ccc(NS(=O)(=O)c4ccc(Cl)cc4)cc3C(=O)N([C@H](C)CO)C[C@@H]2C)cc1	T cruzi growth 108
O=C(C[C@@H]1CC[C@H]2[C@@H](COC[C@@H](O)CN2CCC(F)(F)F)O1)N1CCC(Cc2ccccc2)CC1	none (no result: IDH1 R132H inh)
CN(C)c1ccc2c(c1)[C@@H]1C[C@@H](CC(=O)N3CCOCC3)O[C@@H](CO)[C@@H]1O2	KDM4C inh 44
C[C@@H]1CN([C@H](C)CO)S(=O)(=O)c2ccc(C3=CCCCC3)cc2O[C@H]1CN(C)C(=O)Cc1ccccc1	none
C[C@H]1CN([C@@H](C)CO)S(=O)(=O)c2ccc(C#CCN(C)C)cc2O[C@@H]1CN(C)C(=O)C1CCCCC1	none (no result: IDH1 R132H inh, T cruzi growth)
COc1ccc(S(=O)(=O)N(C)C[C@H]2Oc3ccc(NS(=O)(=O)c4cn(C)cn4)cc3C(=O)N([C@@H](C)CO)C[C@H]2C)cc1	none
C[C@H](CO)N1C[C@H](C)[C@@H](CN(C)C(=O)Nc2ccc3c(c2)OCO3)Oc2ccc(NC(=O)C3CC3)cc2CC1=O	none
COCC(=O)N(C)C[C@@H]1Oc2ncc(-c3cccc(OC)c3)cc2C(=O)N([C@H](C)CO)C[C@@H]1C	none
